Assay results from ChEMBL document CHEMBL1157613, “Salicylic acid based small molecule inhibitor for the oncogenic Src homology-2 domain containing protein tyrosine phosphatase-2 (SHP2)” (J Med Chem, 2010).
The source made the active and inactive calls. The calls are words filed in the database; no cut-off is given here.

The compounds below were run against T1, Tyrosine-protein phosphatase non-receptor type 11 (Homo sapiens) (UniProt Q06124) (assay: Inhibition of SHP2-dependent ERK1/2 activation in EGF-stimulated HEK293 cells assessed as phosphorylated ERK1/2 level at 20 uM treated for 3 hrs before EGF challenge measured after 60 mins of EGF stimulation by immunoblot analysis).
T1 sequence (whole entry): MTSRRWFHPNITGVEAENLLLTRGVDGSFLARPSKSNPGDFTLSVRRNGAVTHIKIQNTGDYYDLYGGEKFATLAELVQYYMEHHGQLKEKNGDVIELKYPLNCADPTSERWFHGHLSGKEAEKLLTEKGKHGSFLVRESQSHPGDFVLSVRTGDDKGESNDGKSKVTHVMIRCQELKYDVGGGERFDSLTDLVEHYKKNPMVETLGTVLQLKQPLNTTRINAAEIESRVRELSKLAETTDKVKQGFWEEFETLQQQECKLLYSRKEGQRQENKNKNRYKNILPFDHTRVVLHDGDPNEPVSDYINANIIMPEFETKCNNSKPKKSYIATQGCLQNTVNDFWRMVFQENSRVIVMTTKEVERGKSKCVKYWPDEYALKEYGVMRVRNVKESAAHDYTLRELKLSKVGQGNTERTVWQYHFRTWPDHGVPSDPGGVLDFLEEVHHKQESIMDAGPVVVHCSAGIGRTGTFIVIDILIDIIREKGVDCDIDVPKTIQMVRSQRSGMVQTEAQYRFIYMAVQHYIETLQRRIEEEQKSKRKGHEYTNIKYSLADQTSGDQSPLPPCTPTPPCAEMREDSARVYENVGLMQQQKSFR
Type: cell-based
Procedure, shortened: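 HEK293 cells in DMEM with 10% FCS, 4 × 10^5 per well, grown 24 h. They were serum-deprived 16 h, given vehicle or compound at 0-20 μM for 3 h, then stimulated with EGF 2 ng/mL for 60 min. Lysates (30 μg) were run on 10% SDS-PAGE and immunoblotted for phospho-ERK1/2, normalised to total ERK1/2.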

Row | inhibition | SMILES
1 | inactive | Cn1c(-c2ccccc2)c(-c2cn(CCC(=O)Nc3ccccc3)nn2)c2cc(C(=O)O)c(O)cc21

The compounds below were run against T2, Tyrosine-protein phosphatase non-receptor type 11 (Homo sapiens, UniProt Q06124) (assay: Inhibition of SHP2 […] expressed in Escherichia coli BL21 (DE3) assessed as inhibition of p-nitrophenyl phosphate hydrolysis at pH 7 by spectrophotometry).
T2 sequence (Q06124 whole entry): T1 sequence (whole entry)

Row | SMILES | IC50
2 | Cn1c(-c2ccccc2)c(-c2cn(CCC(=O)Nc3ccccc3)nn2)c2cc(C(=O)O)c(O)cc21 | 86 µM
3 | Cn1c(-c2ccccc2)c(-c2cn(CC(=O)NC3c4ccccc4-c4ccccc43)nn2)c2cc(C(=O)O)c(O)cc21 | 10.4 µM
4 | C#Cc1c(-c2ccccc2)n(C)c2cc(O)c(C(=O)O)cc12 | 212 µM
5 | Cn1c(-c2ccccc2)c(-c2cn(CCCC(=O)Nc3ccc(-c4ccccc4)cc3)nn2)c2cc(C(=O)O)c(O)cc21 | 12 µM

These reach a lower IC50. Values come first.

Row | IC50 | SMILES
6 | 9.3 µM | Cn1c(-c2ccccc2)c(-c2cn(CC(=O)Nc3ccc(-c4ccccc4)cc3)nn2)c2cc(C(=O)O)c(O)cc21
7 | 9.1 µM | Cn1c(-c2ccccc2)c(-c2cn(CC(=O)Nc3nc4ccccc4s3)nn2)c2cc(C(=O)O)c(O)cc21
8 | 8 µM | Cn1c(-c2ccccc2)c(-c2cn(CCCCC(=O)N3c4ccccc4Sc4ccccc43)nn2)c2cc(C(=O)O)c(O)cc21
9 | 7.8 µM | Cn1c(-c2ccccc2)c(-c2cn(CC(=O)Nc3ccc(N4CCOCC4)cc3)nn2)c2cc(C(=O)O)c(O)cc21
